Measured values: ChEMBL document CHEMBL1138081, “New furan side tetracyclic allopsoralen derivatives: synthesis and photobiological evaluation” (J Med Chem, 2006)

Experiments:
[1] = test system: HL-60; test: Antiproliferative activity against HL60 cells in dark; format: functional, cell-based; conditions: Homo sapiens
Summary of the method: (§1)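 HL-60 cells (10^5 per well) were grown in RPMI 1640 with 15% heat-inactivated FCS and antibiotics at 37 °C in 5% CO2. After 24 h, compound was added in complete medium. For the irradiated arm, cells were kept 1 h in the dark, then given 0.789 J cm-2 UVA (365 nm lamps). Cells were incubated a further 24 h and viability read by trypan blue. IC50 is the concentration giving 50% fewer cells than control.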

[2] = test system: HeLa; test: Antiproliferative activity against HeLa cells in presence of 0.789 J/cm2 UVA light; format: functional, cell-based; conditions: Homo sapiens, light or radiation study
Summary of the method: (§2)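 HeLa cells (10^5 per well) were grown in F-12 with 10% heat-inactivated FCS at 37 °C in 5% CO2. After 24 h, medium was swapped for phenol-red-free DMEM with compound. For UVA, cells were irradiated after 1 h at 0.789 J cm-2 (365 nm), then the drug medium was replaced with complete F-12 for 24 h. In the dark arm, cells stayed 24 h with compound in complete F-12. IC50 is the concentration giving 50% fewer cells than control.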

[3] = test system: HeLa; test: Antiproliferative activity against HeLa cells in dark; format: functional, cell-based; conditions: Homo sapiens; summary of the method: as §2
[4] = organism: Cavia porcellus; test: Phototoxicity in albino Dunkin-Hartley guinea pig skin assessed as formation of erythema at 0.14 umol/cm2; format: organism-based, Zone of skin; conditions: in vivo, topical_or_ocular
Summary of the method: (§3)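 Depilated albino outbred Dunkin-Hartley guinea pigs received the compound as an ethanol solution applied topically to the skin. Animals were kept 45 min in the dark, then the treated skin was irradiated with 20 kJ m-2 UVA. Erythema was scored after 48 h.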

[5] = test system: HL-60; test: Antiproliferative activity against HL60 cells in presence of 0.789 J/cm2 UVA light; format: functional, cell-based; conditions: Homo sapiens, HL-60, light or radiation study; summary of the method: as §1
[6] = test system: Cavia porcellus; test: Phototoxicity in albino Dunkin-Hartley guinea pig skin assessed as formation of erythema with edema at 0.046 umol/cm2; format: organism-based, Zone of skin; conditions: in vivo, topical_or_ocular; summary of the method: as §3
[7] = organism: Cavia porcellus; test: Phototoxicity in albino Dunkin-Hartley guinea pig skin assessed as formation of erythema at […]; format: organism-based, Zone of skin; conditions: in vivo, topical_or_ocular; summary of the method: as §3
[8] = target: DNA topoisomerase II (Homo sapiens) (UniProt P11388+Q02880); test: Inhibition of topoisomerase 2 by ATP-dependent decatenation of kinetoplast DNA; format: protein assay
Summary of the method: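 Human topoisomerase II (1 U) was incubated with 0.15 µg kinetoplast DNA and compound (1, 2, 4, 8 µM) in 20 µL for 1 h at 37 °C. The reaction was stopped with stop buffer plus proteinase K 50 µg/mL for 30 min at 37 °C. Decatenation was read on a 1% agarose gel with ethidium bromide 0.5 µg/mL in TAE, pH 8.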

IC50 [1] [µM] | IC50 [2] [µM] | IC50 [3] [µM] | IC50 [5] [µM] | inhibition [8] | SMILES | Activity [4] | Activity [6] | Activity [7]
7.9 | 0.4 | > 20 | 0.61 |  | Cc1cc(=O)oc2cc(OCCCN(C)C)c3c4c(oc3c12)CCCC4 | Not Active |  | 
> 20 | > 20 | > 20 | > 20 |  | Cc1cc(=O)oc2cc(O)c3c4ccccc4oc3c12 | Not Active |  | 
> 20 | > 20 | > 20 | > 20 |  | COc1cc2oc(=O)cc(C)c2c2oc3c(c12)CCCC3 | Not Active |  | 
0.48 | 0.0043 | 3.5 | 0.0105 | Dose-dependent effect | Cc1cc(=O)oc2cc(OCCCN(C)C)c3c4ccccc4oc3c12 |  | Active | Not Active

Continued, compound first:

SMILES | IC50 [1] [µM] | IC50 [2] [µM] | IC50 [3] [µM] | IC50 [5] [µM] | inhibition [8] | Activity [4] | Activity [6] | Activity [7]
COc1c2occc2cc2ccc(=O)oc12 [METHOXSALEN] | > 20 |  | > 20 |  |  |  | Active | 
Cc1cc(=O)oc2cc(O)c3c4c(oc3c12)CCCC4 | > 20 | > 20 | > 20 | > 20 |  | Not Active |  | 
COc1cc2oc(=O)cc(C)c2c2oc3ccccc3c12 | > 20 | > 20 | > 20 | > 20 |  | Not Active |  | 
